The entries come from a sample that favours hits as a whole.
NOD2 RIPK2 PPI – blocks binding of human NOD2 to RIPK2; CHO BLA complementation NOD2-RIPK2, CCF4 ratio; inhibition, % at 4.98 µM; 360,000 tested, 0.38% active; AID 624267; in the data active = inhibition above about 21%;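 note: 0% = vehicle only and 100% = reference blocker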
CHOP inhibitor – CHOP inhibition in unfolded protein response; CHO-K1 CHOP-promoter luciferase, tunicamycin-induced, 15-18 h; inhibition, % at 10 µM; 220,000 tested, 3.8% active; AID 2732;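 active = compounds that reduced the stress-induced luciferase reporter signal by more than about 70% of percent inhibition, limit read from the data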;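 note: 0% = tunicamycin plus vehicle and 100% = wells without tunicamycin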
UPR CHOP act – apoptotic UPR (CHOP) activation; CHO-CHOP luciferase reporter, luminescence; percent of tunicamycin response over DMSO baseline; activation, % at 10 µM; 330,000 tested, 0.34% active; AID 449763;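 active = at 10 µM dose, activation of 40% or more, normalized to positive control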;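 note: 100% = tunicamycin at 10 µg/mL and 0% = DMSO alone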
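System: CHO-CHOP luciferase reporter cell line; amount: 500 cells/well; buffer or medium: F12 medium containing 10% fetal bovine serum; incubation: 6 h compound exposure at 37 °C after overnight seeding; measured by: luciferase luminescence after 10 min with Steady-Glo reagent; evaluation: % reporter activation, DMSO baseline versus tunicamycin full activation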
TLR4-MyD88 BLA – TLR4-MyD88 interaction inhibition in cells. O00206+Q99836. HeLa CL3-4 TLR4/MyD88 BLA complementation, FRET ratio. inhibition, % at 8.4 µM. 200,000 tested, 0.18% active; in the data active = inhibition above about 25%;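 note: 0% = vehicle and 100% = reference inhibitor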
TLR9-MyD88 block – blocks human TLR9 binding to MyD88; Q9NR96+Q99836; CHO BLA complementation TLR9-MyD88, CCF4 FRET ratio; inhibition, % at 4.98 µM; 340,000 tested, 0.21% active;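 active = inhibition above the mean over all tested compounds plus 3 SD, cut at about 21% in these data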;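 note: 0% = DMSO only wells and 100% = clavulanate BLA inhibitor control wells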
Target sequence (Q99836 whole entry, looked up): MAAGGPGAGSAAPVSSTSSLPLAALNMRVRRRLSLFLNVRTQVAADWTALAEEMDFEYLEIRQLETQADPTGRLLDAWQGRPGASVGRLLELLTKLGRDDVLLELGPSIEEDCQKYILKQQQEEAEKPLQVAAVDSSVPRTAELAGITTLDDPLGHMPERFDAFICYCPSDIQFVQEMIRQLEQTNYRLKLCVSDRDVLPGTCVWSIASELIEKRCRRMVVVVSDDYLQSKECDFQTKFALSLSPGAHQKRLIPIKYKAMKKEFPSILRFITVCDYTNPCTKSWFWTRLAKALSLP
Target sequence (Q9NR96 whole entry, looked up): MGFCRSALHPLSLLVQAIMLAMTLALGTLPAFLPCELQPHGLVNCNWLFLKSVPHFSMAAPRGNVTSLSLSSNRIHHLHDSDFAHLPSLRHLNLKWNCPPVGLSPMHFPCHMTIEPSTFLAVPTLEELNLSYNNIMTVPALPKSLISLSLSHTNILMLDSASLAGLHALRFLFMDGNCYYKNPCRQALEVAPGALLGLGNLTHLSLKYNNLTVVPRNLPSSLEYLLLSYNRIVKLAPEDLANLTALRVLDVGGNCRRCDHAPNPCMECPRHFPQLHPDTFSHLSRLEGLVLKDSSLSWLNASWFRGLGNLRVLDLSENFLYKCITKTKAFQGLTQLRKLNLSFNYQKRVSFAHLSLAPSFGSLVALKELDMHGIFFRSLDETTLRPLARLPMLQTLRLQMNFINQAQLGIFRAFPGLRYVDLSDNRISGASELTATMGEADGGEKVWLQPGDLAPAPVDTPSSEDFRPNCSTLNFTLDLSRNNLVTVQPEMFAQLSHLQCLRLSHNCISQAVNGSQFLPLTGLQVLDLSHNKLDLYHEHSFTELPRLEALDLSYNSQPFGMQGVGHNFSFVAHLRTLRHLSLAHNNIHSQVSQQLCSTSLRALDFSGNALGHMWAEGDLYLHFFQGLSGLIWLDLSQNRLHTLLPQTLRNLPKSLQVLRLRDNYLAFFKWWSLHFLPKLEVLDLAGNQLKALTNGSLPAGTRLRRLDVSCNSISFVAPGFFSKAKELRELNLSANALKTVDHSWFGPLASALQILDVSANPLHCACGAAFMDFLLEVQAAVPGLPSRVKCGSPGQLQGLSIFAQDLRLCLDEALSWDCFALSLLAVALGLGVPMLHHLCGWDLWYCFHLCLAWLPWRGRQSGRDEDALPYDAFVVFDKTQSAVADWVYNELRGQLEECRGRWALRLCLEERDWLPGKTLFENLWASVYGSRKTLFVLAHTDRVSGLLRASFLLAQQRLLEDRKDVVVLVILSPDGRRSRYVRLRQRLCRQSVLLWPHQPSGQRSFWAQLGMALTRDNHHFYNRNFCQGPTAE
UPR XBP1 act – adaptive UPR (XBP1) activation; activation, % at 20 µM; CHO-XBP1 luciferase reporter, IRE1-XBP1 UPR activation, luminescence; percent of tunicamycin response, DMSO as zero; AID 463104; 330,000 tested, 0.33% active;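 active = versus positive control, 20 µM dose yields 30% or more activation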;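 note: 100% = tunicamycin at 10 µg/mL and 0% = DMSO only wells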
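Test system: CHO-XBP1 luciferase reporter cells | Buffer or medium: Serum-containing F12 medium, 10% FBS | Schedule: 6 h compound exposure at 37 °C, 5% CO2 | Detection: Steady-Glo luciferase glow luminescence, 10 min after reagent addition | Read-out basis: Activation, % of tunicamycin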
* marks the source's active call; other numbers are inactive results; x = no result given; ! = not active in a repeat.

SMILES | NOD2 RIPK2 PPI | CHOP inhibitor | UPR CHOP act | TLR4-MyD88 BLA | TLR9-MyD88 block | UPR XBP1 act
Cc1cc(C(F)(F)F)c2c(=O)[nH]c(=O)n(Cc3ccccc3)c2n1 | -11 | 39 | 1 | -2 | -6 | 2
CCOC(=O)c1ccc(Nc2nc(-c3cccnc3)nc3ccccc23)cc1 | -1 | 93* | 9 | -13 | 3 | 20
CCOC(=O)c1sc(Nc2nc3c(OC)cccc3s2)nc1C | -35 | 73* | 4 | -20 | -38 | 4
CCOC(=O)/C(N=Nc1c(Br)cc(Br)cc1Br)=C(\C)O | -11 | 85* | 1 | -4 | -8 | -1
NC(=O)c1cc(Br)cc2c3c([nH]c12)CCCC3 | 1 | 85* | -3 | -2 | 3 | 3
COc1ccc(CC(=O)Nc2ccc(-c3nnc(-c4ccccc4)o3)cc2)cc1OC | -5 | 74* | 2 | -5 | -9 | 3
CCCCN1CC(=O)N2[C@@H]3c4cc(OC)ccc4OC[C@@H]3[C@H](C(=O)OCC)[C@]2(C)C1=O | -8 | x | x | x | -16 | x
CC(C)[C@H](NC(=O)c1ccccc1)C(=O)OCC(=O)/C=C1/N(C)c2ccccc2C1(C)C | -3 | 70* | 0 | 8 | -6 | 0
CCc1ccc2c(c1)NC(=O)C2(C)Cc1ccccc1Cl (stereo not given) | 9 | x | x | x | x | x
O=C(COc1ccc(Cl)cc1Cl)NCCCCc1ccccc1 | -5 | 85* | 3 | 13 | -8 | -1
CC(=O)c1ccc(NC(=O)CN2C(=O)/C(=C/C=C/c3ccccc3)SC2=S)cc1 | 2 | 74* | 1 | -5 | -10 | 0
COC(=O)Nc1ccc(S(=O)(=O)Nc2ccc(O)cc2)cc1 | -11 | 78* | -1 | 3 | 2 | -4
N#C/C(=C\c1ccc(O)c(O)c1)C(=O)NCCCc1ccccc1 | 5 | -3 | 151* | -10 | 15 | 5
CCCCN(C(=O)c1ccc(S(=O)(=O)N(C)C)cc1)c1nc2ccccc2s1 | 2 | 71* | 2 | 11 | -1 | -3
CCC(C)(C)n1nnnc1C(c1cccnc1)N1CCC(Cc2ccccc2)CC1 (stereo not given) | -2 | 16 | 12 | 2 | 12 | 0
COc1ccc(COc2cc(-c3cccc(OC)c3)nc3ccc(NC(C)=O)cc23)cc1 | 4 | 14 | 2 | -9 | -1 | 0
COc1ccc2c(c1)c1nc3ccccc3nc1n2Cc1ccc(OC)c(OC)c1 | 7 | 85* | x | 4 | 10 | x
CCOC(=O)C1=CC[C@@H](c2ccccc2C(F)(F)F)N(S(=O)(=O)c2ccc(C)cc2)[C@H]1c1ccc(C#N)cc1 | 7 | x | x | x | x | x
CCn1nc(C(=O)O)c(=O)c2cc3c(cc21)OCO3 | 2 | 96*! | -1 | -15 | 2 | -5
N#CCSc1nnc(-c2sc3ccccc3c2Cl)o1 | 0 | 61 | 5 | 0 | -3 | -1
COC(=O)c1sccc1NC(=O)Nc1cccc(Cl)c1Cl | -1 | 84* | 0 | 6 | 8 | 3
O=C(CN1C(=O)C2CC=CCC2C1=O)OCC(=O)c1ccc(Cl)c([N+](=O)[O-])c1 (stereo not given) | 4 | x | 4 | x | -8 | -2
O=C(Nc1nc(-c2ccccc2)cs1)NC1CCCCC1 | -4 | 93* | 4 | -4 | 8 | 3
CCOc1ccc2nc(S(=O)(=O)NC(=O)C3(C)CCN3C(=O)CCc3cccs3)sc2c1 (stereo not given) | 4 | x | x | x | x | x
O=C(CCS(=O)(=O)c1cccc2nonc12)N1CCOCC1 | -5 | 42 | 2 | -9 | 1 | 0
SMILES | NOD2 RIPK2 PPI | CHOP inhibitor | UPR CHOP act | TLR4-MyD88 BLA | TLR9-MyD88 block | UPR XBP1 act
CCSc1nnc(NC(=O)CSc2nc(CC)nc3c2c(=O)n(C)c(=O)n3C)s1 | -7 | 82* | 0 | -18 | -2 | -3
CCOC(=O)c1cc2occc2n1CC(=O)Nc1ccc(OC)cc1OC | 4 | 84* | -1 | 17 | -2 | -3
COc1ccc(S(=O)(=O)N2C[C@H]3CON(C)[C@H]3C[C@H]2c2ccc(-c3cc4ccccc4o3)cc2)cc1 | -25 | x | x | x | 0 | x
O=C(COc1ccc(S(=O)(=O)NC2CCCCC2)cc1Cl)Nc1ccc2c(c1)OCO2 | 7 | 86* | 2 | -2 | 3 | 0
COc1ccc(CCN2CC(C(=O)NCc3cccc(F)c3)CCC2=O)cc1 (stereo not given) | -12 | x | x | x | -12 | x
Cc1ncc(CO)c(/C=N/NC(=S)Nc2ccc(C(C)C)cc2)c1O | 6 | 16 | 0 | x | 7 | -1
Cc1ccc(S(=O)(=O)N2[C@@H](CO)CO[C@H]2CC(=O)c2ccccc2)cc1 | 1 | x | x | x | x | x
COc1ccccc1-c1cn(CC[C@@H]2CC[C@H](NC(=O)C3CCC3)[C@@H](CO)O2)nn1 | -8 | x | x | x | x | x
CCOC(=O)c1c(C)nc2c(c1-c1ccc(OC)c(OC)c1)C(=O)c1ccccc1-2 | -4 | 85* | 0 | -19 | -3 | 4
CCCCC(=O)NC(c1ccc([N+](=O)[O-])cc1)c1c(O)ccc2ccccc12 (stereo not given) | 0 | 78* | 2 | -12 | -2 | -3
COc1cccc(CNC(=O)CCCc2c[nH]c3ccccc23)c1 | 14 | x | -1 | x | 3 | -1
COc1ccc(NC(=O)C2CCOC(C)(C)C2)cc1 (stereo not given) | -11 | -12 | 2 | x | x | 0
CC(C)CC1NC(=O)c2cccnc2-n2c1nc1cc(F)ccc1c2=O (stereo not given) | 8 | x | x | x | 7 | x
COc1ccc(C2/C=C\CN(C(=O)Nc3ccc(C(F)(F)F)cc3)CC(=O)N2Cc2ccc(F)cc2)cc1 (stereo not given) | -1 | 75* | 5 | x | 2 | -5
O=C(NCc1ccc(F)cc1)c1cc(C2CCCN(C(=O)c3ccc4ccccc4c3)C2)on1 (stereo not given) | 1 | x | x | x | x | x
COc1cc(/C=C(/C#N)c2ccc(C)cc2)ccc1Oc1ccc([N+](=O)[O-])cn1 | -4 | 26 | 2 | -17 | 8 | 0
CCOC(=O)c1sc(NC(=O)CSc2n[nH]c(-c3ccncc3)n2)c(C#N)c1C | -8 | 85* | 0 | -11 | 11 | -1
Cn1c(CNC(=O)c2ccc(Cl)cc2)nnc1SCC(=O)Nc1sc2c(c1C#N)CCCC2 | -3 | 91* | 1 | 3 | 8 | 0
c1ccc(-[n+]2nc(Nc3cccc4ccccc34)sc2-c2c3ccccc3cc3ccccc23)cc1 | 51* | x | 14 | x | 44* | 1
O=C(CCl)N(c1ccccc1)c1ccccc1 | 6 | -36 | x | -9 | 7 | x
CCOc1ccc2nc(NC(=O)C3CCCN(S(=O)(=O)c4c(C)noc4C)C3)sc2c1 (stereo not given) | -12 | -21 | 1 | x | 8 | 3
Cc1ccc(Oc2nc3c(c(=O)n(Cc4ccccc4F)c(=O)n3C)n2C)cc1 | 5 | 94* | 1 | -1 | -14 | 1
O=C(Oc1oc(-c2ccco2)nc1C=Nc1ccccc1)c1ccco1 | -1 | -20 | 4 | -12 | 2 | -2
COc1ccc(S(=O)(=O)N[C@H]2CC[C@H](CCNC(=O)c3ccccc3F)O[C@@H]2CO)cc1 | 4 | x | x | x | x | x

High-throughput results: PubChem, several laboratories
